In ChEMBL document CHEMBL3992547, “Antimicrobial activity of rhodanine-3-acetic acid derivatives” (Bioorg Med Chem, 2017):
Values after ≈ are worked out from the molar mass of the structure shown. Active and inactive are the calls of the source. The rule behind the calls is not given here.

Tests used:
Candida albicans [1] = assay: Antifungal activity against Candida albicans ATCC 44859 after 24 hrs by microdilution broth assay; format: functional; details: ATCC 44859, 24 h
Method in brief: (§1)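 Broth microdilution per CLSI M27-A3 and M38-A2 in RPMI 1640 with glutamine, buffered to pH 7.0 with MOPS. Compounds are diluted in DMSO. Final inoculum is 5 × 10³ CFU/mL for yeasts and 0.5–5 × 10⁴ CFU/mL for moulds. Plates are incubated in the dark at 35 °C in humid air and read visually and/or at 540 nm after 24 and 48 h. MIC is ≥80% growth reduction (IC₈₀) for yeasts and ≥50% (IC₅₀) for filamentous fungi.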

Staphylococcus aureus [2] = assay: Antibacterial activity against Staphylococcus aureus CCM 4516/08 incubated for 24 hrs under dark condition by microdilution broth assay; format: functional; details: CCM 4516/08, 24 h
Method in brief: (§2)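 Broth microdilution per M07-A07, modified, in Mueller-Hinton broth adjusted to pH 7.4 (±0.2). Inoculum is prepared in sterile water to McFarland 0.5 (1.5 × 10⁸ CFU/mL). Plates are incubated in the dark at 35 °C in humid air. MIC is read after 24 and 48 h as at least 95% growth reduction versus control (IC₉₅).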

Aspergillus fumigatus [3] = assay: Antifungal activity against Aspergillus fumigatus 231 after 24 hrs by microdilution broth assay; format: functional; details: Aspergillus fumigatus, 231, 24 h; method in brief: as §1
Pseudomonas aeruginosa = assay: Antibacterial activity against Pseudomonas aeruginosa CCM 1961 up to 500 uM incubated for 24 to 48 hrs under dark condition by microdilution broth assay; format: functional; method in brief: as §2
Mycobacterium kansasii [4] = assay: Antimycobacterial activity against Mycobacterium kansasii isolate 235/80 after 14 days by micromethod; format: functional; details: isolate 235/80, 336 h
Candida tropicalis [5] = assay: Antifungal activity against Candida tropicalis 156 after 24 hrs by microdilution broth assay; format: functional; details: Candida tropicalis, 156, 24 h; method in brief: as §1
Mycobacterium kansasii [6] = assay: Antimycobacterial activity against Mycobacterium kansasii isolate 6509/96 after 7 days by micromethod; format: functional; details: isolate 6509/96, 168 h
Klebsiella pneumoniae [7] = assay: Antibacterial activity against Klebsiella pneumoniae D 11750/08 up to 500 uM incubated for 24 to 48 hrs under dark condition by microdilution broth assay; format: functional; method in brief: as §2
Mycobacterium avium [8] = assay: Antimycobacterial activity against Mycobacterium avium 330/88 measured after 14 days by micromethod; format: functional; details: 330/88, 336 h
[9] = tested on: Trichophyton mentagrophytes; assay: Antifungal activity against Trichophyton mentagrophytes 445 after 120 hrs by microdilution broth assay; format: functional; details: Trichophyton mentagrophytes, 445, 120 h
Method in brief: (§3)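 Broth microdilution per CLSI M38-A2 in RPMI 1640 with glutamine, buffered to pH 7.0 with MOPS, with DMSO as diluent. Final inoculum is 0.5–5 × 10⁴ CFU/mL. Plates are incubated in the dark at 35 °C in humid air and read visually and/or at 540 nm after 72 and 120 h. MIC is at least 50% growth reduction versus control.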

Mycobacterium kansasii [10] = assay: Antimycobacterial activity against Mycobacterium kansasii isolate 235/80 after 7 days by micromethod; format: functional; details: isolate 235/80, 168 h
Escherichia coli [11] = assay: Antibacterial activity against Escherichia coli CCM 4517 incubated for 24 hrs under dark condition by microdilution broth assay; format: functional; details: CCM 4517, 24 h; method in brief: as §2
Klebsiella pneumoniae [12] = assay: Antibacterial activity against ESBL positive Klebsiella pneumoniae J 14368/08 up to 500 uM incubated for 24 to 48 hrs under dark condition by microdilution broth assay; format: functional; method in brief: as §2
Mycobacterium kansasii [13] = assay: Antimycobacterial activity against Mycobacterium kansasii isolate 235/80 after 21 days by micromethod; format: functional; details: isolate 235/80, 504 h
[14] = tested on: Staphylococcus epidermidis; assay: Antibacterial activity against Staphylococcus epidermidis H 6966/08 incubated for 48 hrs under dark condition by microdilution broth assay; format: functional; details: H 6966/08, 48 h; method in brief: as §2
Pichia kudriavzevii = assay: Antifungal activity against Candida krusei E28 after 24 to 48 hrs hrs by microdilution broth assay; format: functional; method in brief: as §1
Enterococcus [15] = assay: Antibacterial activity against Enterococcus sp. J 14365/08 incubated for 48 hrs under dark condition by microdilution broth assay; details: J 14365/08, 48 h
Escherichia coli [16] = assay: Antibacterial activity against Escherichia coli CCM 4517 incubated for 48 hrs under dark condition by microdilution broth assay; format: functional; details: CCM 4517, 48 h; method in brief: as §2
Trichosporon asahii [17] = assay: Antifungal activity against Trichosporon asahii 1188 after 24 hrs by microdilution broth assay; format: functional; details: Trichosporon asahii, 1188, 24 h; method in brief: as §1
Candida tropicalis [18] = assay: Antifungal activity against Candida tropicalis 156 after 48 hrs by microdilution broth assay; format: functional; details: Candida tropicalis, 156, 48 h; method in brief: as §1
Nakaseomyces glabratus [19] = assay: Antifungal activity against Candida glabrata 20/I after 48 hrs by microdilution broth assay; format: functional; method in brief: as §1
Staphylococcus aureus [20] = assay: Antibacterial activity against Staphylococcus aureus CCM 4516/08 incubated for 48 hrs under dark condition by microdilution broth assay; format: functional; details: CCM 4516/08, 48 h; method in brief: as §2
Staphylococcus aureus [21] = assay: Antibacterial activity against methicillin-resistant Staphylococcus aureus H 5996/08 incubated for 48 hrs under dark condition by microdilution broth assay; format: functional; details: H 5996/08, 48 h
Method in brief: (§4)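 Microdilution broth method modified per M07-A07, in Mueller-Hinton broth adjusted to pH 7.4 (±0.2). Inoculum made in sterile water to 0.5 McFarland (1.5 × 10⁸ CFU/mL). Plates incubated in the dark at 35 °C in a humid atmosphere, with reads at 24 and 48 h. MIC taken as at least 95% growth reduction (IC₉₅) versus control.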

Mycobacterium kansasii [22] = assay: Antimycobacterial activity against Mycobacterium kansasii isolate 6509/96 after 14 days by micromethod; format: functional; details: isolate 6509/96, 336 h
Enterococcus [23] = assay: Antibacterial activity against Enterococcus sp. J 14365/08 incubated for 24 hrs under dark condition by microdilution broth assay; details: J 14365/08, 24 h
Mycobacterium avium [24] = assay: Antimycobacterial activity against Mycobacterium avium 330/88 measured after 21 days by micromethod; format: functional; details: 330/88, 504 h
[25] = tested on: Trichophyton mentagrophytes; assay: Antifungal activity against Trichophyton mentagrophytes 445 after 72 hrs by microdilution broth assay; format: functional; details: Trichophyton mentagrophytes, 445, 72 h; method in brief: as §3
[26] = tested on: Mycobacterium tuberculosis; assay: Antimycobacterial activity against Mycobacterium tuberculosis H37Rv 331/88 measured after 21 days by micromethod; format: functional; details: H37Rv 331/88, 504 h
[27] = tested on: Staphylococcus epidermidis; assay: Antibacterial activity against Staphylococcus epidermidis H 6966/08 incubated for 24 hrs under dark condition by microdilution broth assay; format: functional; details: H 6966/08, 24 h; method in brief: as §2
[28] = tested on: Mycobacterium tuberculosis; assay: Antimycobacterial activity against Mycobacterium tuberculosis H37Rv 331/88 measured after 14 days by micromethod; format: functional; details: H37Rv 331/88, 336 h
Mycobacterium kansasii [29] = assay: Antimycobacterial activity against Mycobacterium kansasii isolate 6509/96 after 21 days by micromethod; format: functional; details: isolate 6509/96, 504 h
Nakaseomyces glabratus [30] = assay: Antifungal activity against Candida glabrata 20/I after 24 hrs by microdilution broth assay; format: functional; method in brief: as §1
Lichtheimia corymbifera = assay: Antifungal activity against Absidia corymbifera 272 after 24 to 48 hrs hrs by microdilution broth assay; format: functional; method in brief: as §1
Staphylococcus aureus [31] = assay: Antibacterial activity against methicillin-resistant Staphylococcus aureus H 5996/08 incubated for 24 hrs under dark condition by microdilution broth assay; format: functional; details: H 5996/08, 24 h; method in brief: as §4
[32] = Solubility of the compound in Sula's semisynthetic medium up to 1 mM; format: physicochemical
Trichosporon asahii [33] = assay: Antifungal activity against Trichosporon asahii 1188 after 48 hrs by microdilution broth assay; format: functional; details: Trichosporon asahii, 1188, 48 h; method in brief: as §1
Aspergillus fumigatus [34] = assay: Antifungal activity against Aspergillus fumigatus 231 after 48 hrs by microdilution broth assay; format: functional; details: Aspergillus fumigatus, 231, 48 h; method in brief: as §1
Candida albicans [35] = assay: Antifungal activity against Candida albicans ATCC 44859 after 48 hrs by microdilution broth assay; format: functional; details: ATCC 44859, 48 h; method in brief: as §1

With `O=C(O)CN1C(=O)/C(=C/c2ccccc2O)SC1=S` the MIC80 (Candida albicans [1]) was 500 µM (≈ 148 µg/mL), the MIC95 (Staphylococcus aureus [2]) was 62.5 µM (≈ 18.5 µg/mL) and the MIC50 (Aspergillus fumigatus [3]) was over 500 µM. For the same compound, the Activity (Pseudomonas aeruginosa) was “inactive”, the MIC (Mycobacterium kansasii [4]) was 62.5 µM (≈ 18.5 µg/mL) and the MIC80 (Candida tropicalis [5]) was over 500 µM. The MIC (Mycobacterium kansasii [6]) was 32 µM (≈ 9.45 µg/mL), the Activity (Klebsiella pneumoniae [7]) was “inactive” and the MIC (Mycobacterium avium [8]) was 125 µM (≈ 36.9 µg/mL). It also gave an MIC50 [9] of 250 µM (≈ 73.8 µg/mL), an MIC (Mycobacterium kansasii [10]) of 32 µM (≈ 9.45 µg/mL) and an MIC95 (Escherichia coli [11]) of 500 µM (≈ 148 µg/mL). The Activity (Klebsiella pneumoniae [12]) was “inactive”, the MIC (Mycobacterium kansasii [13]) was 62.5 µM (≈ 18.5 µg/mL) and the MIC95 [14] was 125 µM (≈ 36.9 µg/mL). The Activity (Pichia kudriavzevii) was “inactive”, the MIC95 (Enterococcus [15]) was 125 µM (≈ 36.9 µg/mL) and the MIC95 (Escherichia coli [16]) was over 500 µM. It also gave an MIC80 (Trichosporon asahii [17]) of over 500 µM, an MIC80 (Candida tropicalis [18]) of over 500 µM and an MIC80 (Nakaseomyces glabratus [19]) of over 500 µM. It also gave an MIC95 (Staphylococcus aureus [20]) of 62.5 µM (≈ 18.5 µg/mL), an MIC95 (Staphylococcus aureus [21]) of 62.5 µM (≈ 18.5 µg/mL) and an MIC (Mycobacterium kansasii [22]) of 62.5 µM (≈ 18.5 µg/mL). The MIC95 (Enterococcus [23]) was 125 µM (≈ 36.9 µg/mL), the MIC (Mycobacterium avium [24]) was 125 µM (≈ 36.9 µg/mL) and the MIC50 [25] was 250 µM (≈ 73.8 µg/mL). For the same compound, the MIC [26] was 32 µM (≈ 9.45 µg/mL), the MIC95 [27] was 125 µM (≈ 36.9 µg/mL) and the MIC [28] was 32 µM (≈ 9.45 µg/mL). For the same compound, the MIC (Mycobacterium kansasii [29]) was 62.5 µM (≈ 18.5 µg/mL), the MIC80 (Nakaseomyces glabratus [30]) was over 500 µM and the Activity (Lichtheimia corymbifera) was “inactive”. The MIC95 (Staphylococcus aureus [31]) was 62.5 µM (≈ 18.5 µg/mL), the solubility [32] was “Soluble” and the MIC80 (Trichosporon asahii [33]) was over 500 µM. For the same compound, the MIC50 (Aspergillus fumigatus [34]) was over 500 µM and the MIC80 (Candida albicans [35]) was 500 µM (≈ 148 µg/mL).
